The text below walks through data of the RNAGym collection of RNA variant scans (doi:10.1126/science.aae0568).

Fewer inactive variants are shown than the library holds.

Sequences and labels used below:
B1: tRNA (parent)
chain: GUUCCGUUGGCGUAAUGGUAACGCGUCUCCCUCCUAAGGAGAAGACUGCGGGUUCGAGUCCCGUACGGAACG

Variants of B1 are the subject of the series. The series is described as follows: yeast fitness relative to wild type (ratio to wild type); higher = fitter; tRNA-Arg(CCU), competitive growth, 37 C, YPD. Put shortly:
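Variants of the tRNA-Arg(CCU) gene were chemically synthesised with a 3% per-site mutation rate across 69 sites and placed at the native genomic locus in Saccharomyces cerevisiae. Six parallel replicates of the pooled strains were competed in YPD at 37°C for 24 hours, and gene amplicons from the start and end populations were read by 100-nucleotide paired-end sequencing. Darwinian fitness relative to wild type was derived from changes in genotype frequencies. Genotypes required ≥ 100 starting reads, and estimates < 0.5 were set to 0.5.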
Take GUUCCGUAGGCGUAAUAGCAACGCGUCUCCCUCCUAAGGAGAAGACUGCGGGUUCGAGUCCCGUACGGAACG [U8A G17A U19C]: the yeast fitness worked out at 0.586.

For the variant GUUCCGUAGGCAUAAUGGUAAAGCGUCUCCGUCCUAAGGAGAAGACUGCGGGUUCGAGUCCCGUCCGGAACG [U8A G12A C22A C31G A65C], the yeast fitness was no more than 0.5.

Consider GUUCCGUAGGCGUAAUGAUAACGCGUCUCGCUCCUAAGGCGAAGACCGCGGAUUCGAGUCCCGUACGGAACG [U8A G18A C30G A40C U47C G52A], for which the yeast fitness is no more than 0.5.

With GUUCCGUAGGCGUAAUGCUAACGCGUUUCCCCCCUAAGGAGAAGACUGCGGGUUCGAGUCCCGUAGGGAUCG [U8A G18C C27U U32C C66G A70U], the yeast fitness was no more than 0.5.

On to GUUCCGUACGCGUAAUGGUAACGCGUCUCCCUCCUAAAGCGAAGACUGCGGGUUCGAGUCCCGUACGGAACG [U8A G9C G38A A40C], for which the yeast fitness is no more than 0.5.

Turning to GUUCCGUAGGCGUAAUGGUAACGCGUCUCCCUCUAAAGGAGAAGAUUGCGGGUUCGAGUCCCGUACGGAUCG [U8A C34U U35A C46U A70U], the yeast fitness was no more than 0.5.

As for GUUCCGUAGGCGUAAUGCUAACGAGUCUCCCCCCUAAGGAGAAGACUGCGGGUUCGAGUCCCGUACGGAACG [U8A G18C C24A U32C], the yeast fitness was found to be 0.607.

For the variant GUUCCGUAGGCGUAAUGGUAACGCGUCUCGCUCCUAAGGAGAAGAAUGCGGGUUCGAGUCCCAUACGGAACG [U8A C30G C46A G63A], the yeast fitness is no more than 0.5.

With GUUCCGUAGGCAUAAUGGUCACGCGUCUCCCUCCUAAGGAGAAGACUGCGGGUUCCAGACCCGUACGGAACG [U8A G12A A20C G56C U59A], the yeast fitness is 0.581.

With GUUCCGUACGCGUAAUGGUAACGCGUCUCCCUCCUAAGGAGAAGACAGCGGGUUCGAGUCCCGUACGCAACG [U8A G9C U47A G68C], the yeast fitness was no more than 0.5.

On to GUUCCGUAGGCGUAAUGGUAACGCGUCUCCGUCCUAAGGAGAAGACUGCGGGUUUGAGUCCCGUACCGAACG [U8A C31G C55U G67C], for which the yeast fitness was no more than 0.5.

For GUUCCGUAGGCGUAAUGAUAACGCGUCUCCCUCCUAAGGACAAGACUGCGGGUUCGGGUCCCGUACGGAACG [U8A G18A G41C A57G], the yeast fitness is no more than 0.5.

With GUUCCGUAGCUGUAAUGGUAACGUGUCUCCCUCCUAAGGAGCAGACCGCGGGUUCGAGUCCCGUACGGAACG [U8A G10C C11U C24U A42C U47C], the yeast fitness was 0.777.

As for GUUCCGUAGGCAUCAUGGUAACGCGUCUCCCUCCUAAGGAGAAGACUGCGGGUUCGUGUCCCGUACCGAACG [U8A G12A A14C A57U G67C], the yeast fitness was no more than 0.5.

With GUUCCGUAGGCGUAAUGGUAACGCGUCUCCCUCAUAAGGAGAAGACUGCGGGUUCGAGUCCCGUUCGGAACG [U8A C34A A65U], the yeast fitness was no more than 0.5.

Turning to GUUCCGUAGGCGUAAUGGUAACGCGUCUCCCUCGUAUGGAGUAGACUGCGGGUUCGGGUCCCGUACGGAACG [U8A C34G A37U A42U A57G], the yeast fitness is no more than 0.5.

Take GUUCCGUAUGCGUAAUGGUAACGCGUCUCCCUCCUAAGGAGCAGACUGCGGCUUCGAGUCCCGUACGGAACG [U8A G9U A42C G52C]: the yeast fitness was no more than 0.5.

Consider GUUCCGUAGGCGUAAUGGUAACGCGUCUCCAUGCUAAGGAGAAGACUGCGGGUUCGAGUCCCGUACGGAACG [U8A C31A C33G], for which the yeast fitness was 0.542.

For the variant GUUCCGUAGGCGUAAUGGUAACGCGUCUUCCUCCUAAGGAGAAGACUGCGCGUUCGAGUCCCGUACGGAACG [U8A C29U G51C], the yeast fitness stood at 0.571.

In the case of GUUCCGUAGGCGUAAUGGUAACGCGUCUCCCUCUUAAGGAGAAGACUGCGGGUUUGAGUCCCGUAAGGAACG [U8A C34U C55U C66A], the yeast fitness is no more than 0.5.

For GUUCCGUAGGCGUAAUGCUAACGAGUCUCCCCCCUAAGGAGAAGACUGCGGGUUCGAGUCCCGUACGGUACG [U8A G18C C24A U32C A69U], the yeast fitness was 0.565.

Regarding GUUCCGUAGGCGUAAUGGUAACGCGUCUCGCUCCUAAGGAGAAGACUGCGGGUUCGAGACCCGUACGGAACG [U8A C30G U59A], the yeast fitness was no more than 0.5.

Consider GUUCCGUAGGCGUAAUGAUAACGCGUCUCCCUCCUAAGGAGAAGACUGCGGGUUCGAGUCCCGUACUGCACG [U8A G18A G67U A69C], for which the yeast fitness was no more than 0.5.

Regarding GUUCCGUAGGCGUAAUGGUAACGCGUCUCCCUCCUAAGGAGAAGACUGCGGGUUCGAGUACCGUACGGAACG [U8A C60A], the yeast fitness is no more than 0.5.

As to GUUCCGUAGCCGUAAUGGUUACGCGUCUCCCUCCUAAGGAUAAGACUGCGCGUUCGAGUCCCGUACGGAACG [U8A G10C A20U G41U G51C], the yeast fitness was no more than 0.5.

GUUCCGUAGGCGUAAUGGUAACGCGUCUCACUCCUAAGGAGAAGACUGCGGGUUCGAGUCCCGUGCGGAACG [U8A C30A A65G]: the yeast fitness was 0.543.

On to GUUCCGUAGGCGUAAUAGUAAUGCGUCUCCCUCCUAAGGAGAAGACUGCGGGUUCGAGUCCCGUACGGAACG [U8A G17A C22U], for which the yeast fitness was found to be 0.607.

In the case of GUUCCGUAGGCGUAAUGGUAACGCGUCUCCCUCCUAAGGAGAAGACUGCGGGUUCGAGUCCCGUAAGCAACG [U8A C66A G68C], the yeast fitness was no more than 0.5.

On to GUUCCGUAGGCGUAAUAGUAACGCGUCUCCUUUUUAAGGAGAAGAGUGCGGGUUCGAGUCCAGUACGGAACG [U8A G17A C31U C33U C34U C46G C62A], for which the yeast fitness was no more than 0.5.

Take GUUCCGUAGGCGUAAUGGUAACGCGUCUCCCUGCUAAGGAGUUGACUGUGGGUUCGAGUCCCGUCCGCAACG [U8A C33G A42U A43U C49U A65C G68C]: the yeast fitness was no more than 0.5.

For the variant GUUCCGUAGGCGUAAUGGUAACGCGUCUCCCUCCUAAGGAGAAGACUGCGGGUUCGAGUCACGUUCGGAACG [U8A C61A A65U], the yeast fitness stood at 0.554.

For the variant GUUCCGUAGGCGUAAUGGUAACGCGUCUCACUCCUAGGGAGAAGAUUGCGGGUUCGCGUCCCGUACGGAACG [U8A C30A A37G C46U A57C], the yeast fitness is 0.579.

As for GUUCCGUAGGCCUAAUGGUACCGCGUGUCCUUCCUAAGGAGAAGACUGCGGAUUCGAGUCCCGUACGGAACG [U8A G12C A21C C27G C31U G52A], the yeast fitness is 0.59.

Turning to GUUCCGUAGACGUAAUGGUAACGCGUCUCCCUCCUAAGGAGACGACUGCGGGUUCGAGUCCCGUACGGAACG [U8A G10A A43C], the yeast fitness was determined as 0.646.

GUUCCGUAGGCGUAAUGGUAACGCGUCUCCUUCCUAGGGAGAAGACUGCGGGUUCGAGUCCCGUACGGAACG [U8A C31U A37G]: the yeast fitness was no more than 0.5.

For GUUCCGUAGGCGUAAUGGUAACGCGUCUCCCUCCUAAGGAGAAGACUGCGGGUUCGAGUCCCGUAGGCAACG [U8A C66G G68C], the yeast fitness is no more than 0.5.

In the case of GUUCCGUAGGCGUAAUGCUAACGCGUUUCCCUCCUAAGGAGAAGACUGCGCGUUAGAGUCCUGUUCGGUACG [U8A G18C C27U G51C C55A C62U A65U A69U], the yeast fitness was 0.647.

Regarding GUUCCGUAGGCGUAAUGCUAACGCGUCUCCCUCCUAAGGAAAAGACUGCGGGUUCGAGUCCCGUACGGAACG [U8A G18C G41A], the yeast fitness was no more than 0.5.
